Measurements: paper PMC9486889 (Japanese Journal of Clinical Oncology, 2022)

Test: Phase I dose-escalation: DLT/MTD and treatment-emergent adverse events
Assay type: in vivo, Japanese patients
How it was run: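 Open-label, non-randomized 3+3 dose escalation, starting at 30 mg oral BIW with planned escalation to 50 mg, in continuous 4-week cycles. The DLT window was 28 days from first dose. DLTs were grade 4 hematologic toxicity, grade ≥3 febrile neutropenia, grade 3 thrombocytopenia with significant bleeding, other grade ≥3 non-hematologic toxicity, or troponin rising on 3 consecutive days. AEs were coded by MedDRA 19.1 and graded by CTCAE 4.03.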

For `Nc1cc(F)ccc1NC(=O)c1ccc(CNC(=O)/C=C/c2cccnc2)cc1` [HBI-8000, tucidinostat], the “Grade 4 TEAE: Thrombocytopenia” value (40 mg BIW (N = 7)) was 0 (0) n (%), the “Grade 4 TEAE: White blood cell count decreased” value (40 mg BIW (N = 7)) was 0 (0) n (%) and the “Number of patients with at least one related TEAE” value (40 mg BIW (N = 7)) was 7 (100) n (%). For the same molecule, the “TEAE: Abdominal pain” value (40 mg BIW (N = 7)) was 1 (14.3) n (%), the “TEAE: Anaemia” value (40 mg BIW (N = 7)) was 0 (0) n (%) and the “TEAE: Back pain” value (40 mg BIW (N = 7)) was 2 (28.6) n (%). For the same molecule, the “TEAE: C-reactive protein increased” value (40 mg BIW (N = 7)) was 1 (14.3) n (%), the “TEAE: Decreased appetite” value (40 mg BIW (N = 7)) was 2 (28.6) n (%) and the “TEAE: Diarrhoea” value (40 mg BIW (N = 7)) was 1 (14.3) n (%). The “TEAE: Dysgeusia” value (40 mg BIW (N = 7)) was 1 (14.3) n (%), the “TEAE: Fatigue” value (40 mg BIW (N = 7)) was 1 (14.3) n (%) and the “TEAE: Headache” value (40 mg BIW (N = 7)) was 1 (14.3) n (%). The “TEAE: Hypertriglyceridaemia” value (40 mg BIW (N = 7)) was 1 (14.3) n (%), the “TEAE: Hyperuricaemia” value (40 mg BIW (N = 7)) was 0 (0) n (%) and the “TEAE: Hypocalcaemia” value (40 mg BIW (N = 7)) was 3 (42.9) n (%). For the same molecule, the “TEAE: Hypokalaemia” value (40 mg BIW (N = 7)) was 1 (14.3) n (%), the “TEAE: Insomnia” value (40 mg BIW (N = 7)) was 1 (14.3) n (%) and the “TEAE: Nasopharyngitis” value (40 mg BIW (N = 7)) was 2 (28.6) n (%). The “TEAE: Nausea” value (40 mg BIW (N = 7)) was 2 (28.6) n (%), the “TEAE: Neutropenia” value (40 mg BIW (N = 7)) was 2 (28.6) n (%) and the “TEAE: Neutrophil count decreased” value (40 mg BIW (N = 7)) was 0 (0) n (%). The “TEAE: Platelet count decreased” value (40 mg BIW (N = 7)) was 3 (42.9) n (%), the “TEAE: Pyrexia” value (40 mg BIW (N = 7)) was 2 (28.6) n (%) and the “TEAE: Thrombocytopenia” value (40 mg BIW (N = 7)) was 4 (57.1) n (%). The “TEAE: Weight decreased” value (40 mg BIW (N = 7)) was 2 (28.6) n (%), the “TEAE: White blood cell count decreased” value (40 mg BIW (N = 7)) was 1 (14.3) n (%) and the Incidence of thrombocytopenia (40 mg BIW cohort) was 57.1%. The “TEAEs that led to dose reduction or dose delay” value (40 mg BIW cohort) was “four”, the “TEAEs that led to treatment discontinuation” value (40 mg BIW cohort) was “four” and the “Grade 3: Number of patients with at least one TEAE” value (Total (N = 14)) was 9 (64.3) n (%). For the same molecule, the “Grade 3 TEAE: Abdominal pain” value (Total (N = 14)) was 1 (7.1) n (%), the “Grade 3 TEAE: Alanine aminotransferase increased” value (Total (N = 14)) was 1 (7.1) n (%) and the “Grade 3 TEAE: Anaemia” value (Total (N = 14)) was 1 (7.1) n (%). The “Grade 3 TEAE: Blood creatine phosphokinase increased” value (Total (N = 14)) was 1 (7.1) n (%), the “Grade 3 TEAE: Enterocolitis” value (Total (N = 14)) was 1 (7.1) n (%) and the “Grade 3 TEAE: Erythema multiforme” value (Total (N = 14)) was 1 (7.1) n (%). The “Grade 3 TEAE: Erythema nodosum” value (Total (N = 14)) was 1 (7.1) n (%), the “Grade 3 TEAE: Hyperglycaemia” value (Total (N = 14)) was 1 (7.1) n (%) and the “Grade 3 TEAE: Hypertriglyceridaemia” value (Total (N = 14)) was 1 (7.1) n (%). The “Grade 3 TEAE: Lymphocyte count decreased” value (Total (N = 14)) was 1 (7.1) n (%), the “Grade 3 TEAE: Neutropenia” value (Total (N = 14)) was 1 (7.1) n (%) and the “Grade 3 TEAE: Neutrophil count decreased” value (Total (N = 14)) was 2 (14.3) n (%). The “Grade 3 TEAE: Parkinsonism” value (Total (N = 14)) was 1 (7.1) n (%), the “Grade 3 TEAE: Pyrexia” value (Total (N = 14)) was 1 (7.1) n (%) and the “Grade 3 TEAE: Rash generalized” value (Total (N = 14)) was 1 (7.1) n (%). The “Grade 3 TEAE: Thrombocytopenia” value (Total (N = 14)) was 2 (14.3) n (%), the “Grade 3 TEAE: White blood cell count decreased” value (Total (N = 14)) was 2 (14.3) n (%) and the “Grade 4: Number of patients with at least one TEAE” value (Total (N = 14)) was 2 (14.3) n (%). The “Grade 4 TEAE: Abdominal pain” value (Total (N = 14)) was 0 (0) n (%), the “Grade 4 TEAE: Alanine aminotransferase increased” value (Total (N = 14)) was 0 (0) n (%) and the “Grade 4 TEAE: Anaemia” value (Total (N = 14)) was 0 (0) n (%). For the same molecule, the “Grade 4 TEAE: Blood creatine phosphokinase increased” value (Total (N = 14)) was 0 (0) n (%), the “Grade 4 TEAE: Enterocolitis” value (Total (N = 14)) was 0 (0) n (%) and the “Grade 4 TEAE: Erythema multiforme” value (Total (N = 14)) was 0 (0) n (%). For the same molecule, the “Grade 4 TEAE: Erythema nodosum” value (Total (N = 14)) was 0 (0) n (%), the “Grade 4 TEAE: Hyperglycaemia” value (Total (N = 14)) was 0 (0) n (%) and the “Grade 4 TEAE: Hypertriglyceridaemia” value (Total (N = 14)) was 0 (0) n (%). The “Grade 4 TEAE: Lymphocyte count decreased” value (Total (N = 14)) was 0 (0) n (%), the “Grade 4 TEAE: Neutropenia” value (Total (N = 14)) was 2 (14.3) n (%) and the “Grade 4 TEAE: Neutrophil count decreased” value (Total (N = 14)) was 0 (0) n (%). The “Grade 4 TEAE: Parkinsonism” value (Total (N = 14)) was 0 (0) n (%), the “Grade 4 TEAE: Pyrexia” value (Total (N = 14)) was 0 (0) n (%) and the “Grade 4 TEAE: Rash generalized” value (Total (N = 14)) was 0 (0) n (%). The “Grade 4 TEAE: Thrombocytopenia” value (Total (N = 14)) was 0 (0) n (%), the “Grade 4 TEAE: White blood cell count decreased” value (Total (N = 14)) was 0 (0) n (%) and the “Number of patients with at least one related TEAE” value (Total (N = 14)) was 13 (92.9) n (%). The “TEAE: Abdominal pain” value (Total (N = 14)) was 2 (14.3) n (%), the “TEAE: Anaemia” value (Total (N = 14)) was 5 (35.7) n (%) and the “TEAE: Back pain” value (Total (N = 14)) was 2 (14.3) n (%). For the same molecule, the “TEAE: C-reactive protein increased” value (Total (N = 14)) was 2 (14.3) n (%), the “TEAE: Decreased appetite” value (Total (N = 14)) was 3 (21.4) n (%) and the “TEAE: Diarrhoea” value (Total (N = 14)) was 4 (28.6) n (%). The “TEAE: Dysgeusia” value (Total (N = 14)) was 3 (21.4) n (%), the “TEAE: Fatigue” value (Total (N = 14)) was 4 (28.6) n (%) and the “TEAE: Headache” value (Total (N = 14)) was 2 (14.3) n (%). The “TEAE: Hypertriglyceridaemia” value (Total (N = 14)) was 2 (14.3) n (%), the “TEAE: Hyperuricaemia” value (Total (N = 14)) was 2 (14.3) n (%) and the “TEAE: Hypocalcaemia” value (Total (N = 14)) was 3 (21.4) n (%). For the same molecule, the “TEAE: Hypokalaemia” value (Total (N = 14)) was 3 (21.4) n (%), the “TEAE: Insomnia” value (Total (N = 14)) was 2 (14.3) n (%) and the “TEAE: Nasopharyngitis” value (Total (N = 14)) was 2 (14.3) n (%). For the same molecule, the “TEAE: Nausea” value (Total (N = 14)) was 3 (21.4) n (%), the “TEAE: Neutropenia” value (Total (N = 14)) was 3 (21.4) n (%) and the “TEAE: Neutrophil count decreased” value (Total (N = 14)) was 2 (14.3) n (%). For the same molecule, the “TEAE: Platelet count decreased” value (Total (N = 14)) was 6 (42.9) n (%), the “TEAE: Pyrexia” value (Total (N = 14)) was 3 (21.4) n (%) and the “TEAE: Thrombocytopenia” value (Total (N = 14)) was 6 (42.9) n (%). The “TEAE: Weight decreased” value (Total (N = 14)) was 3 (21.4) n (%), the “TEAE: White blood cell count decreased” value (Total (N = 14)) was 4 (28.6) n (%) and the “Neutrophil count decreased leading to dose reduction or dose delay” value (all 14 patients) was 14.3%. The “Patients with at least one TEAE” value (all 14 patients) was 92.9%, the “Platelet count decreased leading to dose reduction or dose delay” value (all 14 patients) was 28.6% and the “TEAEs that led to dose reduction or dose delay” value (all 14 patients) was 57.1%. For the same molecule, the “TEAEs that led to treatment discontinuation” value (all 14 patients) was 42.9%, the “Recommended phase II dose (RP2D)” value (oral) was 40 mg BIW and the “Maximum tolerated dose (MTD)” value (oral, 4-week cycles) was 40 mg BIW.
